The results in this text go back to ChEMBL document CHEMBL2331340, “Novel antitumor indolizino[6,7-b]indoles with multiple modes of action: DNA cross-linking and topoisomerase I and II inhibition” (J Med Chem, 2013).

Structures are written as SMILES. The source made the active and inactive calls.

A short description of data set [1]: Half life in rat plasma at 1 to 10 ug/mL after 1 to 4 hrs by HPLC analysis. It counts as ADME, cell-free. The method in brief:
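Rat plasma spiked at 1 and 10 μg/mL and held 1, 2, 3 and 4 h at room temperature. Protein precipitated with acetonitrile containing 10 μg/mL propyl paraben internal standard, centrifuged, filtered. Analysed by reversed-phase C18 HPLC in acetonitrile/10 mM NaH2PO4 pH 4.5 (32:68). Stability given as mean relative error, at least three replicates per concentration.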

Data set [2] is described as follows: Cytotoxicity against human HEL299 cells. It counts as cell-based. The following applies: HEL 299.
Data set [3] relates to HT-29. The data set is described as follows: Cytotoxicity against human HT-29 cells after 72 hrs by Alamar blue assay. It counts as functional, cell-based. The conditions noted are these: HT-29, 72 h. The method in brief:
(§1)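 Cells exposed to compound for 72 h, then Alamar blue added with a further 10−12 h at 37 °C and a spectrophotometric read. IC50 from six or seven concentrations by median-effect analysis; mean ± STDEV, n = 3. CL141T is a line derived from a patient lung tumor passaged as a SCID mouse xenograft.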
In general terms: The colour change of resazurin is a common sign of viable cells or microbes.

The test system of data set [4] is NCI-H460. Nature of the data set: Induction of apoptosis in human H460 cells assessed as increase in apoptotic cells at IC50 after 72 hrs by annexin V-FITC/propidium iodide staining-based FACS flow cytometric analysis (reference value: 9.29%). The data set is classed as functional. On the technique in general: Flow cytometry measures light scatter and fluorescence of single cells or particles in a stream.

Data set [5] can be described thus: Cytotoxicity against human CL141T cells after 72 hrs by Alamar blue assay. It counts as functional, cell-based. The method in brief: as §1
Data set [6] has as its system NCI-H460. The data set is described as follows: Induction of apoptosis in human H460 cells assessed as increase in cleaved caspase 3 expression at IC50 after 24 to 72 hrs by Western blotting analysis. It counts as functional, cell-based. In outline:
(§2)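 H460 cells treated at IC50 for 24 and 72 h. Lysate proteins separated by SDS-PAGE and blotted to nitrocellulose, blocked in 5% milk/PBST. Primary antibodies to caspase-3, caspase-7, PARP (full-length and cleaved) and β-actin applied for 1 h at room temperature or overnight at 4 °C; HRP secondary with ECL detection.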

Another data set deals with PC-3. The data set is described as follows: Cytotoxicity against human PC3 cells after 72 hrs by Alamar blue assay. The data set is classed as functional, cell-based. The conditions noted are these: PC-3, 72 h. In outline:
as §1

Data set [7] has as its system NCI-H460. The data set is described as follows: Induction of apoptosis in human H460 cells assessed as increase in apoptotic cells at IC50 after 24 hrs by annexin V-FITC/propidium iodide staining-based FACS flow cytometric analysis (reference value: 4.1%). It counts as functional.
Data set [8] concerns A549. The data set is described as follows: Cytotoxicity against human A549 cells after 72 hrs by Alamar blue assay. It counts as functional, cell-based. The following applies: A549, 72 h. In outline:
as §1

Another data set concerns HCT-116. The data set is described as follows: Cytotoxicity against human HCT116 cells after 72 hrs by Alamar blue assay. The following applies: HCT-116, 72 h. The data set is classed as functional, cell-based. The method in brief:
as §1

For the next data set, the system named is Escherichia coli. The data set is described as follows: Induction of Escherichia coli pEGFP-N1 DNA interstrand cross-linking at 1 to 10 uM after 2 hrs by alkaline agarose gel shift assay. The method in brief: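 Plasmid pEGFP-N1 DNA (1500 ng) incubated with compound at 1, 5 and 10 μM in 3 mM NaCl/1 mM sodium phosphate pH 7.4/1 mM EDTA, 2 h at 37 °C. DNA then BamHI-linearized, EtOH-precipitated, denatured in 0.5 N NaOH/10 mM EDTA, run on 0.8% alkaline agarose at 4 °C (18 V, 22 h), stained with ethidium bromide.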

Data set [9] relates to A549. The data set is described as follows: Antitumor activity against human A549 cells xenografted in nude mouse assessed as tumor growth inhibition at 25 mg/kg, iv qd administered 4 days measured on day 20 relative to vehicle-treated control. The data set is classed as functional. The conditions noted are these: read-out: TGI. (A xenograft is tissue or cells of one species grown in another, often human tumour cells in immunodeficient mice.)

The nature of data set [10]: Cytotoxicity against human KB-VIN10 cells after 72 hrs by Alamar blue assay. The conditions noted are these: KB-VIN10, 72 h.
The nature of data set [11]: Cell cycle arrest in human CL141T cells assessed as accumulation at G2/M phase at 0.5 x IC50 to 1 x IC50 after 48 to 72 hrs by propidium iodide staining-based FACS flow cytometric analysis. It counts as functional. The method in brief: (§3)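 CL141T cells treated at 0.5-, 1- and 2-fold IC50 for 24, 48 and 72 h. Cells fixed in ice-cold 70% EtOH, then stained with 4 μg/mL propidium iodide in PBS with 1% Triton X-100 and 0.1 mg/mL RNase A. Phase distribution from flow cytometry DNA histograms; sub-G1 fraction scored as well.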

Data set [12] has as its system HT-29. The data set is described as follows: Antitumor activity against human HT-29 cells xenografted in nude mouse assessed as tumor growth inhibition at 25 mg/kg, iv qd administered 4 days measured on day 20. The data set is classed as functional, organism-based. Also on record: dose 25 mg/kg.
Data set [13] in a line: Cell cycle arrest in human CL141T cells assessed as accumulation at G1 phase at 1 x IC50 to 2 x IC50 after 24 hrs by propidium iodide staining-based FACS flow cytometric analysis. The data set is classed as functional. The method in brief: as §3
Data set [14] relates to NCI-H460. Nature of the data set: Induction of apoptosis in human H460 cells assessed as increase in cleaved caspase 7 expression at IC50 after 24 to 72 hrs by Western blotting analysis. The data set is classed as functional, cell-based. In outline: as §2
The nature of data set [15]: Cell cycle arrest in human CL141T cells assessed as accumulation at S phase at 0.5 x IC50 after 24 hrs by propidium iodide staining-based FACS flow cytometric analysis. The data set is classed as functional. In outline:
as §3

`Cc1c(CO)c(CO)c2n1Cc1c(c3ccccc3n1C)C2`: in [1], the half-life (in general, the time needed for the level to fall by half in the phase considered) was 12.4 h. In addition, the IC50 (in general, the concentration needed to halve the response being measured) in [2] turned out to be 2.79 µM; in the data set on HT-29 [3], 3.35 µM; in data set [5], 0.51 µM; in the data set with PC-3, 0.61 µM; in the data set with A549 [8], 1.14 µM; in the data set with HCT-116, 1 µM. Moreover, in data set [10], it took 1.31 µM to reach half-maximal inhibition (IC50). Besides, the Activity is 61.35% in the data set on NCI-H460 [4] and 15.09% in the data set on NCI-H460 [7]. Also, the result (in the data set on NCI-H460 [6]; in the data set with Escherichia coli; in data set [11]; in data set [13]; with NCI-H460 [14]; in data set [15]) was Active. In the data set on A549 [9], the inhibition in vivo at 25 mg/kg came out at 50%. Also, the TGI entry in the data set with HT-29 [12] was “Active”.
